# GRIN3A LBD mod: binders of NR3A ligand-binding domain, primary screen, biophysical, differential scanning fluorimetry, uHTS; Glutamate receptor ionotropic, NMDA 3A (GRIN3A) ligand-binding domain; NR3A LBD differential scanning fluorimetry, Tm shift; 0% = protein alone, 100% = glycine-bound protein; Tm shift relative to glycine control, % at 25 µM; 340,000 compounds, 2.5% hits; AID 1259313, 2017;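 active means melting temperature shift of at least 10% of the positive control shift, at one fixed dose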
# pPAFAH FP inh: pPAFAH enzyme inhibitors, primary screen, biochemical, fluorescence polarization, human. recombinant pPAFAH, FP-rhodamine probe fluorescence polarization. Platelet-activating factor acetylhydrolase (Homo sapiens), Q13093. inhibition, % at 3.39 µM. 330,000 compounds, 1.5% hits. AID 463082, 2010;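 active means inhibition above the mean inhibition across the screen plus 3 SD, cut at about 25% in these data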;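 further: inhibitors block binding of the rhodamine activity-based probe so polarization drops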
# PAFAH1B3 inh: PAFAH1B3 enzyme inhibitors, primary screen, biochemical, fluorescence polarization, human. 340,000 compounds, 0.28% hits. inhibition, % at 3.39 µM. recombinant PAFAH1B3, FP-rhodamine probe. AID 492972, 2010;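 active means inhibition above the screen-wide average of all tested compounds plus 3 SD, cut at about 25% in these data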
# Target sequence (Q15102 whole entry, looked up): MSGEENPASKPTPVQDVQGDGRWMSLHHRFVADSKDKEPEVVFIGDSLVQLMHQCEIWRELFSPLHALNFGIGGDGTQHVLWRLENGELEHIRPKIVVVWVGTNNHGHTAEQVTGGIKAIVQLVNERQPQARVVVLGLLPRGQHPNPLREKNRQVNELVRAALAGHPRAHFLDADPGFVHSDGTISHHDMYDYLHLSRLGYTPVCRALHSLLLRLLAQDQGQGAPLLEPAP
# PAFAH2 FP inh: PAFAH2 enzyme inhibitors, primary screen, biochemical, fluorescence polarization, human; 340,000 compounds, 0.99% hits; inhibition, % at 3.39 µM; AID 492956, 2010; recombinant PAFAH2, FP-rhodamine activity probe; Platelet-activating factor acetylhydrolase 2, cytoplasmic (Homo sapiens), Q99487;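 active means inhibition above the mean over all tested compounds plus 3 SD, cut at about 30% in these data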;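 further: inhibitors block probe labeling of enzyme so polarization drops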
# PAFAH1B2 FP inh: PAFAH1B2 enzyme inhibitors, primary screen, biochemical, fluorescence polarization, human. inhibition, % at 3.39 µM. recombinant PAFAH1B2, FP-rhodamine activity probe. Platelet-activating factor acetylhydrolase IB subunit alpha2 (Homo sapiens), P68402. 340,000 compounds, 1.2% hits;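 active means inhibition above the mean of all tested compounds plus 3 SD, cut at about 24% in these data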
# UCH37 inh: inhibitors of human UCH37 deubiquitinase, primary screen, biochemical, Ub-AMC cleavage, fluorescence; Ubiquitin carboxyl-terminal hydrolase isozyme L5 (Homo sapiens), Q9Y5K5; inhibition, % (test concentration not listed); AID 588478, 2011; 330,000 compounds, 0.33% hits; purified proteasome/UCH37;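 active means mean inhibition over replicate wells above about 20%, limit read from the data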
# Target sequence (Q9Y5K5 whole entry, looked up): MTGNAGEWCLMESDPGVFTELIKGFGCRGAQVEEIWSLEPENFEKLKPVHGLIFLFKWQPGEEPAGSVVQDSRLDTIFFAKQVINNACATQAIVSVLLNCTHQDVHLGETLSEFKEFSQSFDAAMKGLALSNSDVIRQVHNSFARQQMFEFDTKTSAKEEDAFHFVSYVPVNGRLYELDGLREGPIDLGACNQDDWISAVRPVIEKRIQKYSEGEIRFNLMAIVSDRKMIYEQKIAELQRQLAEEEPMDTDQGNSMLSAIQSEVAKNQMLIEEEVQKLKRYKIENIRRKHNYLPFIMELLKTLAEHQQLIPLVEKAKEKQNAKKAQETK
#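 Assay system: Proteasome-bound UCH37. Buffer or medium: pH 7.4 Tris-HCl (50 mM) with ovalbumin, ATP-MgCl2, DTT. Incubation: 30 min preincubation with enzyme, 25 min cleavage at room temperature. Measured by: fluorescence, ex 355 nm, em 460 nm. Read-out basis: percent inhibition. Control set: wells without proteasome as full block, compound-free enzyme plus substrate as uninhibited.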
# pPAFAH FP conf: pPAFAH (PLA2G7) enzyme inhibitors, confirmation, biochemical, fluorescence polarization, human; recombinant pPAFAH, FP-Rh probe fluorescence polarization; 2,300 compounds, 72% hits; shares compounds with pPAFAH FP inh; inhibition, % at 3.39 µM;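 active means mean inhibition of the triplicate above the hit cutoff set for the earlier primary screen, cut at about 25% in these data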
# PAFAH2 confirm: PAFAH2 enzyme inhibitors, confirmation, biochemical, fluorescence polarization, human; shares compounds with PAFAH2 FP inh; recombinant PAFAH2, FP-rhodamine activity probe; inhibition, % at 3.39 µM; 2,300 compounds, 65% hits; AID 493030, 2011;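 active means mean inhibition over three repeats above a set limit taken from the earlier primary screen, cut at about 30% in these data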;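 further: inhibitor blocks binding of rhodamine activity probe so polarization falls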
# Numbers stand for hits; - = inactive; . = no result shown. This is a sample that favours compounds with a hit; in the whole collection about 4.8% have one here.
SMILES,GRIN3A LBD mod,pPAFAH FP inh,PAFAH1B3 inh,PAFAH2 FP inh,PAFAH1B2 FP inh,UCH37 inh,pPAFAH FP conf,others
C[n+]1c2ccccc2nc2ccc(NCCO)cc21,-,71.6,81.8,83.5,72.3,-,58.4,
O=C(NC(=S)Nc1ccc(S(=O)(=O)Nc2nccs2)cc1)c1ccc(F)c(F)c1,-,-,-,-,-,-,.,
COc1ccc2nc3oc(C(=O)N4CCC5(CC4)OCCO5)cc3cc2c1,-,43.8,-,-,-,-,36.0,
Cc1cc(C=C2C(=O)NC(=S)NC2=O)c(C)n1C1CCCC1,-,-,-,34.0,-,-,.,PAFAH2 confirm=-
CCC(C)N1C(=O)/C(=C\c2cc3c4c(c2)CCCN4CCC3)C(=O)NC1=S (stereo not given),-,-,-,36.2,-,-,.,PAFAH2 confirm=-
CNc1ccc2nc3ccccc3[n+](C)c2c1,11.8,87.9,100.2,107.5,98.6,.,81.2,
O=C1NC(=O)N(c2ccccc2)C(=O)/C1=C/c1ccc2c(c1)Cc1ccccc1-2,.,-,.,.,.,.,.,
OC1(CN2CCOCC2)C2CC3CC(C2)CC1C3 (stereo not given),-,-,-,-,-,-,.,
Cc1ccc(S(=O)(=O)Cc2ccc(C(=O)N3CCC4(CC3)OCCO4)o2)cc1,-,-,-,-,-,-,.,
O=C(C1CC(c2ccc(Cl)c(Cl)c2)=NO1)N1CCC2(CC1)OCCO2 (stereo not given),-,60.6,-,40.9,-,-,49.5,
O=C(COC(=O)/C=C/c1ccccc1[N+](=O)[O-])NCC1CCCO1 (stereo not given),-,-,-,-,-,-,.,
CC(=O)OC1CCC2(C)C(=CC(=O)C3C2CCC2(C)C(OC(C)=O)CCC32)C1 (stereo not given),-,.,-,-,-,.,.,
CN(C)C(=O)Oc1noc2cc(Cl)ccc12,-,43.1,-,41.4,-,-,52.4,
Cc1ccsc1/C=C1\C(=O)NC(=S)N(C)C1=O,-,-,-,-,-,-,.,
Cc1ccc(CS(=O)(=O)Cc2ccc(C(=O)N3CCC4(CC3)OCCO4)o2)cc1,-,40.3,-,-,-,-,32.4,
CC(CNC(=O)c1ccc(NC2=NC3CS(=O)(=O)CC3S2)cc1)c1ccccc1 (stereo not given),-,-,-,-,-,-,.,
COc1ccc(-c2nn(CCC#N)cc2C(=O)Nc2ccccc2)cc1OC,-,-,-,-,-,-,.,
CN(C)C(=O)Oc1c(Cl)cc(Cl)c2cccnc12,-,-,-,-,-,-,.,
Cc1cc(/C=C2\C(=O)NC(=O)N(c3ccc(Cl)cc3)C2=O)c(C)n1-c1sc2c(c1C#N)CCCC2,-,-,-,33.5,-,-,.,PAFAH2 confirm=-
Cn1cc(/C=C2\C(=O)NC(=O)N(c3ccccc3)C2=O)c2ccccc21,-,-,-,39.3,-,.,.,PAFAH2 confirm=36.0
O=C(N/N=C/c1c(O)n(CCC2=CCCCC2)c(=O)[nH]c1=O)c1ccccc1,-,-,-,-,-,-,.,
CC1=N/C(=C\c2ccc([N+](=O)[O-])cc2)C(=O)N1c1ccc(Cl)cc1,-,-,-,-,-,-,.,
C[C@]12CCC3C(CC[C@H]4C[C@@H](O)CC[C@]34C)C1C[C@@H](Br)[C@H]2O (stereo not given in full),.,-,.,.,.,.,.,
CNc1ccc2oc(C[C@H]3O[C@@]4(CC[C@H]3C)O[C@H]([C@H](C)C(=O)c3ccc[nH]3)[C@H](C)C[C@H]4C)nc2c1C(=O)O,-,38.2,-,-,-,-,-,
O=C(C1CC(c2ccc(F)cc2)=NO1)N1CCC2(CC1)OCCO2 (stereo not given),-,-,-,-,-,-,.,
SMILES,GRIN3A LBD mod,pPAFAH FP inh,PAFAH1B3 inh,PAFAH2 FP inh,PAFAH1B2 FP inh,UCH37 inh,pPAFAH FP conf,others
C=C1C[C@]2(O)[C@@]3(C)CCC(=O)C(C)(C)C3=C(O)C(=O)[C@@]2(C)[C@@H]2C(=O)O[C@@](C)(C(=O)OC)C(=O)[C@@]12C,-,-,-,-,-,-,.,
CC(C)(C)n1cccc1/C=C1\C(=O)NC(=O)N(c2ccccc2)C1=O,-,-,-,50.1,-,-,.,PAFAH2 confirm=44.1
Clc1ccc(C2NCCc3[nH]cnc32)cc1 (stereo not given),-,-,-,-,-,-,.,
CCC(C)N1C(=O)/C(=C\c2ccc(N3CCCCCC3)cc2)C(=O)NC1=S (stereo not given),-,-,-,-,-,-,.,
Cc1cc(OC(C)C(=O)NCc2ccncc2)c2c3c(c(=O)oc2c1)CCC3 (stereo not given),-,-,-,-,-,-,.,
O=C(COC(=O)Cc1ccccc1)Nc1ccc(SC(F)F)cc1,-,36.2,-,-,-,-,28.6,
CCc1cc(=O)oc2cc(OCC(=O)N3C[C@H]4C[C@@H](C3)c3cccc(=O)n3C4)c(Cl)cc12,-,-,-,-,-,-,.,
CC(O)(CS(=O)(=O)c1cccc(C(F)(F)F)c1)C(=O)Nc1ccc(C(F)(F)F)cc1 (stereo not given),-,-,-,-,-,-,.,
C=CCN1C(=O)/C(=C/c2cc(C)n(-c3cccnc3)c2C)C(=O)NC1=S,-,-,-,30.9,-,-,.,PAFAH2 confirm=-
CC1=C(C)CC2(CC1)C(=O)NC(=O)NC2=O,-,.,-,-,-,.,.,
CCOc1ccc(S(=O)(=O)Nc2ccc(C(=O)NCC(c3ccc(OC)cc3)N3CCOCC3)cc2)cc1 (stereo not given),-,-,-,-,-,-,.,
Cc1cc(OCC(=O)N2C[C@H]3C[C@@H](C2)c2cccc(=O)n2C3)c2c(C)cc(=O)oc2c1,-,-,-,38.3,-,-,.,PAFAH2 confirm=-
O=C(N/N=C/c1c(O)n(CCC2=CCCCC2)c(=S)[nH]c1=O)c1ccccc1,23.6,52.0,-,-,29.5,-,42.1,
CN(C)C1C(=O)C(C(N)=O)=C(O)C2(O)C(=O)C3=C(O)c4c(O)cccc4C(C)(O)C3C(O)C12 (stereo not given),-,73.0,25.6,-,-,-,-,
COc1ccc(/C=C2\C(=O)NC(=S)N(C)C2=O)cc1C,-,-,-,35.5,-,-,.,PAFAH2 confirm=-
